Compound activity from PubChem.
T cruzi HTS: inhibitors of intracellular Trypanosoma cruzi, primary screen, cell-based, plate reader, single point, set 2 | intracellular Trypanosoma cruzi in host cells | activity score (inhibition), % at 5.01 µM | actives 4.9% (n = 22,000); in the data active = activity score above about 55%;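 note: parasites and compound incubated about four days before reading; 0% = median of neutral control wells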
INS-1E ATP HTS: protection of INS-1E cells from cytokine death, primary screen, ATP luminescence, single point; AID 488910, 2010; protection from cytokine-induced ATP loss, % at 10 µM; actives 0.1% (n = 20,000); INS-1E cytokine-induced death, 48 h; normalised: neutral wells 0, positive control 100;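 active = mean replicate protection from cytokine-induced ATP loss at least 50% and at least 75% of replicates each reaching 50%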
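assay system = INS-1E rat insulinoma cells | amount = 8000 cells per well | medium = phenol-red-free RPMI with 5% fetal bovine serum | doses = one compound concentration, pin transfer | timing = 48 h cytokine plus compound treatment, 10 min reagent incubation | also added = IL-1β, TNF-α and IFN-γ cytokine mix | signal = CellTiter-Glo luminescence measuring cellular ATP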
A1 apoptosis 2: A1 inhibitors via caspase activation, primary screen, cell-based, luminescence, HTS, two replicates. AID 2465, 2010. 24,000 tested, under 10 active. MEF A1-2A-BIM cells, caspase-Glo luminescence, 3 h; percent of clofoctol response, DMSO zero. caspase activation, % (test concentration not listed); in the data active = caspase activation above about 5.9%
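Evaluation: Caspase-3/7 activity from luminescence increase | Assay system: A1-2A-BIM mouse embryonic fibroblasts | Quantity: 2500 MEF cells/well | Medium: RPMI-1640 plus 10% FBS | Detection: Caspase-Glo 3/7 luminescence, 1 h at room temperature | Dosing: 50 nL compound per well, pinned | Timing: Cells settled overnight, compound exposure 3 h at 37 °C, 5% CO2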
An asterisk follows results filed as active; ? = inconclusive; nt = no result shown. This excerpt belongs to a sample that is enriched for hits.

SMILES	T cruzi HTS	INS-1E ATP HTS	A1 apoptosis 2
C[C@H]1CN([C@@H](C)CO)C(=O)Cc2cc(NS(=O)(=O)c3ccccc3)ccc2O[C@@H]1CN(C)Cc1ccc(Cl)c(Cl)c1	65*	-9	-1
C[C@@H]1CN([C@@H](C)CO)C(=O)CCCn2nncc2CO[C@@H]1CN(C)C(=O)Nc1ccc(F)cc1	-8	nt	-1
Cc1ccc(S(=O)(=O)Nc2ccc3c(c2)C(=O)N([C@@H](C)CO)C[C@@H](C)[C@H](CN(C)Cc2ccc(-c4ccccc4)cc2)O3)cc1	?	-8	nt
Cc1noc(C)c1S(=O)(=O)Nc1ccc2c(c1)C(=O)N([C@@H](C)CO)C[C@@H](C)[C@H](CN(C)Cc1ccc3c(c1)OCO3)O2	1	0	nt
C[C@@H]1CCCCO[C@@H](CN(C)Cc2ccccc2)[C@@H](C)CN([C@@H](C)CO)C(=O)c2cc(N(C)C)ccc2O1	nt	nt	1
Cc1ccc(S(=O)(=O)Nc2ccc3c(c2)C(=O)N([C@H](C)CO)C[C@@H](C)[C@@H](CN(C)Cc2ccc(Cl)c(Cl)c2)O3)cc1	36	-19	nt
C[C@@H]1CN([C@@H](C)CO)C(=O)c2cccc(NC(=O)CCCCCC(=O)Nc3ccccc3N)c2O[C@@H]1CN(C)Cc1ccc(Cl)c(Cl)c1	52	19	nt
C[C@H]1CN([C@@H](C)CO)C(=O)c2cc(NC(=O)Nc3ccccc3)ccc2O[C@H]1CN(C)Cc1ccc(C(=O)Nc2ccccc2N)cc1	54	-7	nt
C[C@H](CO)N1C[C@H](C)[C@@H](CN(C)S(=O)(=O)c2ccccc2)Oc2c(NC(=O)c3nc4ccccc4s3)cccc2C1=O	42	1	nt
C[C@H](CO)N1C[C@H](C)[C@H](CN(C)C(=O)Nc2ccc3c(c2)OCO3)Oc2ccc(NC(=O)CCCN(C)C)cc2C1=O	5	2	nt
C[C@H]1CN([C@@H](C)CO)C(=O)c2cc(NS(=O)(=O)c3cccs3)ccc2O[C@H]1CN(C)Cc1ccc(C(F)(F)F)cc1	39	nt	0
C[C@@H]1CN([C@H](C)CO)C(=O)CCCn2nncc2CO[C@H]1CN(C)S(=O)(=O)c1ccc(Cl)cc1	-13	nt	0
CCOc1cccc(/C=N/NC(=O)CCCCCCC(=O)OC)c1OCC	1	6	0
O=C(N/N=C/c1ccc(-c2cccc(Cl)c2)o1)c1ccccn1	85*	13	-1
Cc1ccc(S(=O)(=O)Nc2ccc3c(c2)C(=O)N([C@H](C)CO)C[C@@H](C)[C@@H](CN(C)Cc2ccc(Cl)c(Cl)c2)OCCCC[C@H](C)O3)cc1	nt	nt	0
C[C@@H]1CCCCO[C@@H](CN(C)C(=O)Nc2ccc(C(F)(F)F)cc2)[C@@H](C)CN([C@H](C)CO)C(=O)c2cc(NS(=O)(=O)c3ccccc3)ccc2O1	61*	-4	nt
CC(C)NC(=O)N(C)C[C@@H]1Oc2ccc(NS(=O)(=O)c3cccs3)cc2CC(=O)N([C@H](C)CO)C[C@H]1C	-18	15	2
C[C@H](CO)N1C[C@H](C)[C@H](CN(C)S(=O)(=O)c2ccc(F)cc2)Oc2ccc(NS(=O)(=O)c3ccc(F)cc3)cc2CC1=O	7	-2	-1
C[C@H]1CN([C@@H](C)CO)C(=O)c2cc(NC(=O)Nc3cccc4ccccc34)ccc2O[C@H]1CN(C)S(=O)(=O)c1ccc(F)cc1	65*	-15	nt
COc1ccc(S(=O)(=O)Nc2ccc3c(c2)C(=O)N([C@H](C)CO)C[C@H](C)[C@H](CN(C)Cc2ccc(Cl)c(Cl)c2)OCCCC[C@@H](C)O3)cc1	57*	-8	nt
C[C@H](CO)N1C[C@H](C)[C@H](CN(C)C(=O)NC2CCCCC2)Oc2ccc(NC(=O)c3ccncc3)cc2C1=O	1	nt	0
C[C@H](CO)N1C[C@H](C)[C@H](CN(C)Cc2ccccc2)Oc2ccc(NC(=O)Nc3ccc(C(F)(F)F)cc3)cc2CC1=O	66*	-5	nt
C[C@@H]1CCCCO[C@H](CN(C)C(=O)Nc2cccc3ccccc23)[C@@H](C)CN([C@H](C)CO)C(=O)c2cc(NS(=O)(=O)c3ccc(Cl)cc3)ccc2O1	66*	-2	0
C[C@H](CO)N1C[C@H](C)[C@H](CN(C)Cc2ccc(C(F)(F)F)cc2)Oc2ccc(NC(=O)Nc3cccc4ccccc34)cc2C1=O	49	nt	1
O=C(N/N=C/c1cc(O)ccc1O)c1ccccc1O	18	-126	nt
SMILES	T cruzi HTS	INS-1E ATP HTS	A1 apoptosis 2
C[C@@H]1CN([C@@H](C)CO)C(=O)c2cc(N(C)C)ccc2O[C@@H]1CN(C)Cc1ccc(-c2ccccc2)cc1	65*	-15	nt
C[C@@H]1CCCCO[C@@H](CN(C)CC2CC2)[C@H](C)CN([C@@H](C)CO)C(=O)c2cc(NC(=O)C3CCCCC3)ccc2O1	nt	nt	-1
COc1ccc(CN(C)C[C@H]2OCCCC[C@@H](C)Oc3ccc(NC(=O)Nc4ccc(OC)cc4)cc3C(=O)N([C@@H](C)CO)C[C@@H]2C)cc1	nt	nt	0
O=C(CCCCCCC(=O)Nc1ccccc1O)N/N=C/c1ccc(OCc2ccccc2)cc1O	78*	10	-2
C[C@H]1CN([C@@H](C)CO)C(=O)Cc2cc(NS(=O)(=O)c3cn(C)cn3)ccc2O[C@H]1CN(C)S(C)(=O)=O	-48	30	nt
C[C@H]1CN([C@@H](C)CO)C(=O)Cc2cc(NS(=O)(=O)c3ccc(F)cc3)ccc2O[C@H]1CN(C)S(=O)(=O)c1cccs1	6	0	nt
CCOc1cccc(/C=N/NC(=O)CCCCC(=O)NO)c1OCC	-7	81*	-1
COc1cccc(-c2cnc3c(c2)C(=O)N([C@H](C)CO)C[C@H](C)[C@H](CN(C)S(C)(=O)=O)O3)c1	4	nt	1
C[C@H]1CN([C@@H](C)CO)C(=O)c2cc(NS(=O)(=O)c3ccc(F)cc3)ccc2O[C@@H]1CN(C)Cc1ccc(Oc2ccccc2)cc1	69*	-16	nt
C[C@H](CO)N1C[C@H](C)[C@H](CN(C)Cc2ccccc2)Oc2ccc(NC(=O)Cc3ccccc3)cc2CC1=O	29	-4	0
C[C@H]1CN([C@@H](C)CO)C(=O)Cc2cc(NC(=O)Nc3ccc(F)cc3)ccc2O[C@H]1CN(C)Cc1ccc(C(F)(F)F)cc1	46	-52	nt
C[C@H](CO)N1C[C@H](C)[C@H](CN(C)Cc2ccc(Oc3ccccc3)cc2)Oc2ccc(NC(=O)CCC(F)(F)F)cc2CC1=O	22	-16	nt
Cc1noc(C)c1S(=O)(=O)Nc1ccc2c(c1)C(=O)N([C@@H](C)CO)C[C@H](C)[C@@H](CN(C)Cc1ccc(Cl)c(Cl)c1)O2	66*	-15	1
C[C@@H]1CN([C@H](C)CO)C(=O)Cc2cc(NC(=O)Cc3cn(C)c4ccccc34)ccc2O[C@@H]1CN(C)S(=O)(=O)c1ccc(Cl)cc1	67*	3	nt
